# Screening results (PubChem)
# A selection: hits, their analogues and other compounds. The true share with any hit is near 2.5%.
# NR2E3 ag-1: inhibitors of NR2E3-RetCOR corepressor binding, primary screen, NR2E3 agonist project, biochemical, TR-FRET, GST-NR2E3, biotin-RetCOR; inhibition of corepressor binding, % at 4.78 µM; 1536-well; AID 2300, 2010; 320,000 tested, 0.12% active;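 active = percent inhibition above the cutoff of mean plus 3 SD of all tested compounds, set per screening campaign, cut at about 20% in these data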;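 note: 0% = DMSO wells and 100% = biotin wells as full block of FRET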
#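 Test system – NR2E3–RetCOR corepressor complex · Quantity – NR2E3 fusion 1.35 nM · Buffer or medium – Tris pH 7.5 · Incubation – Compound–protein incubation for 5 h at 4 °C · Technique – TR-FRET, Eu(K)-anti-GST donor, streptavidin-D2 acceptor, ex 340, em 617/671 nm · Evaluation – percent inhibition of 671/617 nm emission ratio versus biotin and DMSO controls · Plate – 1536-well format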
# NadD block: inhibitors of S. aureus NadD, primary screen, biochemical, colorimetric, uHTS; purified NadD enzyme, colorimetric absorbance read-out; inhibition, % at 20 µM; 360,000 tested, 0.78% active; in the data active = inhibition above about 26%
# GalR3 antagonist: GalR3 antagonists in HEK293 cells, primary screen, cell-based, fluorescence readout. Galanin receptor type 3 (Homo sapiens), O60755. HEK293 GalR3-CNG cAMP membrane potential fluorescence; galR3 body fused to GalR1 C-terminus. inhibition, % at 3 µM. 360,000 tested, 0.44% active;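 active = inhibition above the screen-wide average plus 3 SD, cut at about 13% in these data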;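 note: forskolin and galanin both at EC90 stimulate the cells; cAMP rise reported by CNG channel membrane potential dye signal; 0% = forskolin plus galanin with DMSO and 100% = forskolin alone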
# Target sequence (O60755 1-299 limits assumed): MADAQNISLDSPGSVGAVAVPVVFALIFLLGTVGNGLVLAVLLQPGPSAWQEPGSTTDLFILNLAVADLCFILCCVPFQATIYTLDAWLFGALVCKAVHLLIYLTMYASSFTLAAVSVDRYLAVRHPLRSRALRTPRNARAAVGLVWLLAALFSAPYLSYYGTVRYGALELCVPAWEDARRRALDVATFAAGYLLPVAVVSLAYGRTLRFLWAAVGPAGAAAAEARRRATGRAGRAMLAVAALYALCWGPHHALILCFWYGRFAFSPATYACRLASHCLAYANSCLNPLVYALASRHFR
# MsrA inh: bovine MsrA enzyme inhibitors, primary screen, biochemical, absorbance, HTS; purified bovine MsrA, absorbance read-out; inhibition, % at 15.5 µM; 360,000 tested, 0.75% active; Methionine sulfoxide reductase A (Bos taurus); in the data active = inhibition above about 4.5%;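 note: 0% = vehicle wells with enzyme and 100% = reference inhibitor wells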
# NR2E3 ag-2: NR2E3 agonists in two-hybrid cells, primary screen, cell-based, luminescence, CHO-S, Gal4-NCOR/VP16-NR2E3. Photoreceptor-specific nuclear receptor (Homo sapiens), Q9Y5X4. luciferase. inhibition of corepressor binding, % at 3.98 µM. 360,000 tested, 0.35% active. AID 602229, 2012;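 active = inhibition above the mean of all tested compounds plus 3 SD, cut at about 70% in these data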;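 note: 0% = DMSO with NR2E3 transfected cells and 100% = cells lacking NR2E3 construct; higher means lower luciferase signal from less NR2E3 corepressor binding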
# MsrA act: bovine MsrA enzyme activators, primary screen, biochemical, absorbance, HTS; activation, % at 10.6 µM; Methionine sulfoxide reductase A (Bos taurus); purified bovine MsrA, absorbance read-out; AID 602163, 2012; 360,000 tested, 0.3% active; in the data active = activation above about 7.5%;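 note: 0% = vehicle and 100% = reference activator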
# NR2E3 ag confirm: NR2E3 agonist confirmation in cells, cell-based, luminescence, CHO-S two-hybrid; shares compounds with NR2E3 ag-2; CHO-S mammalian two-hybrid NR2E3-NCOR, luciferase luminescence; inhibition, % at 3.98 µM; 2,300 tested, 51% active;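 active = average inhibition above a cutoff equal to the mean inhibition of all tested compounds plus one SD, cut at about 70% in these data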;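 note: 0% = DMSO in NR2E3 cells and 100% = DMSO in cells lacking NR2E3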
# VP16 counter: GAL4-VP16 reporter modulators, confirmation, counter-screen for NR2E3 agonist project, cell-based, luminescence, CHO-S, high throughput; inhibition, % at 3.98 µM; CHO-S GAL4-VP16 luciferase reporter; shares compounds with NR2E3 ag-2; AID 624379, 2012; 2,300 tested, 29% active;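 active = mean inhibition above a cutoff equal to the average over all tested compounds plus one standard deviation, cut at about 70% in these data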;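 note: luciferase from a UAS reporter driven by GAL4-VP16 transactivation; 0% = DMSO with VP16-transfected cells and 100% = DMSO with cells lacking VP16; higher means less reporter light so more repression of VP16 activity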
# The depositor's hits bear a star; . = no result shown.
SMILES,NR2E3 ag-1,NadD block,GalR3 antagonist,MsrA inh,NR2E3 ag-2,MsrA act,NR2E3 ag confirm,VP16 counter
CCC(NC(=O)c1ccc2nc(Cc3ccc(OC)cc3)oc2c1)c1ccncc1 (stereo unspecified),-2.6,4.6,-7.2,1.2,67.2,-0.7,83.5*,61.2
C=CS(=O)(=O)N(Cc1ccc(Cl)c(Cl)c1)C[C@@H](O)CO,.,-4.2,.,.,52.4,1.3,17.6,20.7
O=C(Cc1ccccc1)NNc1ccc2ccccc2c1,-2.4,-0.4,-6.4,-0.1,49.7,-3.4,52.6,5.1
CC(=O)c1c(C)[nH]c(C(=O)C(C)Sc2nnc(NC3CC3)s2)c1C (stereo unspecified),3.7,4.6,-8.3,0.5,51.0,-2.9,44.5,46.8
N#Cc1c(N)n(C2OC(CO)C(O)C2O)c2ncnc(N)c12 (stereo unspecified),.,0.3,-1.8,-0.8,88.9*,-1.8,96.0*,88.7*
COc1ccc(NS(=O)(=O)c2ccc(C(=O)N3CCN(c4ccc(F)cc4)CC3)cc2)cc1,.,3.8,-6.2,-0.1,75.2*,-0.5,73.8*,64.5
Cc1cc(Cl)ccc1OCCCC(=O)NCC1CCCO1 (stereo unspecified),-1.3,1.8,-5.2,-0.9,0.0,-0.6,.,.
CC(=O)N1CCc2cc(S(=O)(=O)Nc3cccc(C(F)(F)F)c3)ccc21,-0.6,2.7,-10.6,0.2,64.6,-1.0,62.6,38.1
Cc1ccc(S(=O)(=O)N2C(c3ccc(Cl)c(Cl)c3)CC=C(C(=O)O)C2c2ccc(Cl)cc2)cc1 (stereo unspecified),.,.,-1.5,0.6,.,.,.,.
Oc1ccc(C2Nc3cccc4cccc(c34)N2)c(O)c1,-2.8,21.7,0.3,3.2,-15.2,1.8,.,.
Cc1cccc(NC(=O)c2cc(S(=O)(=O)NCc3ccco3)ccc2F)c1C,3.0,-0.6,-6.3,-0.8,16.0,-6.7,.,.
Cn1c(CN2CCCCC2)nc2cc(NC(=O)c3ccccc3)ccc21,3.0,1.6,-6.4,-1.1,-18.7,-1.0,.,.
Cc1ccc([C@@H]2CC=C(C(=O)O)[C@H](c3ccc(C(C)(C)C)cc3)N2S(=O)(=O)c2ccc(C)cc2)cc1,.,21.2,-7.9,0.1,97.8*,0.6,88.1*,41.1
COc1ccc2cc(CCOC3CCCCO3)ncc2c1 (stereo unspecified),2.8,-1.1,-3.2,0.6,-106.1,-7.5,.,.
CC(=O)N1c2ccc(S(=O)(=O)N3CCC(C(=O)Nc4cccc(Cl)c4)CC3)cc2CC1C (stereo unspecified),2.5,8.3,-3.1,-0.2,78.0*,-1.2,74.0*,52.4
CC[C@]1(C(=O)OC)[C@H]2C(=O)N(C)C(=O)[C@H]2[C@H]2CN=C(SCc3ccc(Cl)cc3)N21,.,4.4,-3.9,0.0,-50.8,-2.3,.,.
O=C(NNc1c2ccccc2nc2ccccc12)c1ccccc1O,-3.1,25.3,-3.8,-0.5,-24.9,-2.0,.,.
COc1ccc(C)cc1NC(=O)NC1CC(=O)N(c2ccc3c(c2)OCCO3)C1 (stereo unspecified),.,-5.9,-6.1,0.2,72.2*,-4.4,77.8*,11.4
Cc1cc(Cl)c(S(N)(=O)=O)cc1OCC(=O)NC1CCCCC1,-0.7,-7.2,-4.3,-0.5,-11.0,-5.4,.,.
COc1cc(C2NC(=O)NC(C)=C2C(C)=O)cc(OC)c1OC (stereo unspecified),2.3,5.5,-0.9,-0.2,26.1,-2.0,.,.
FC(F)(F)c1cccc(Sc2cc(C(F)(F)F)nc(-c3ccccn3)n2)c1,0.3,0.8,-3.2,0.2,-2.7,-1.4,.,.
